Results as given in paper PMC3647260 (Journal of the American Heart Association: Cardiovascular …, 2013).
In brackets after ≈: the same amount, converted by molar mass. Bridge positions count the residues as written; N and C are the ends. Peptide text beside a SMILES is read from it.

Tests used:
ldlr^−/− mice [1] = format: in vivo, mouse (B6.129S7-Ldlrtm1Her/J, female); conditions: 4 weeks, Western diet, osmotic pump, vs saline
Summary of the method: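 Female ldlr−/− mice on a Western diet received peptide by subcutaneous osmotic pump (10 mg in 100 μL water) or saline. After an overnight fast, plasma cholesterol, triglycerides and glucose were measured at 1, 4 and 8 weeks, using a separate group of animals at each time.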

ldlr^−/− mice [2] = experiment: Atherosclerotic lesions in the aortic root; format: in vivo, mouse (B6.129S7-Ldlrtm1Her/J, female); conditions: 0.4 mg/mouse i.p. 3 times daily, 4 weeks; n=5/group
Summary of the method: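 Female ldlr−/− mice aged 6 weeks were fed a Western diet (21% milk fat, 0.15% cholesterol) and given peptide i.p. (0.4 or 0.7 mg in 200 μL saline every 8 or 12 h), with saline controls. Mice were saline-perfused and hearts OCT-frozen. Every other 10-μm aortic sinus section was taken (15 sections, 300 μm), baked overnight at 55°C and stained with Oil-red-O/hematoxylin. Lesion area, excluding the internal elastic lamina, was averaged per mouse.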

NFκB RelA (p65) = experiment: Immunoblot of phosphorylated NFκB RelA in liver extracts of treated mice; format: in vivo, mouse (ldlr^−/−); conditions: 8 weeks, Western diet, osmotic pump, vs saline; relative ratio to total RelA
GAPDH [3] = experiment: Pull-down assay, nonspecific control protein, Jurkat extract; format: binding, human (Jurkat T cells); conditions: biotinylated peptide, Jurkat whole-cell extract; immunoblot
GAPDH [4] = experiment: Pull-down assay, control protein, HepG2 extract; format: binding, human (HepG2 cells); conditions: biotinylated peptide, HepG2 whole-cell extract; immunoblot
Summary of the method: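 HepG2 cells were serum-starved overnight in DMEM/1% FBS and lysed in binding buffer (10 mmol/L HEPES pH 7.9, 150 mmol/L NaCl, 0.1% NP-40, protease inhibitors). Biotinylated peptide (10 nmol) was incubated with 1.5 mg extract overnight at 4°C. After clearing at 16 000g, it was captured on Neutravidin beads for 4 h. Beads were washed, boiled in SDS buffer and immunoblotted for importins and GAPDH.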

SREBP1 [5] = experiment: SREBP1 nuclear translocation in sterol-depleted HepG2 cells; format: cell-based, human (HepG2 cells)
Summary of the method: (§1)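 HepG2 cells were sterol-depleted with hydroxypropyl-β-cyclodextrin for 15 min and rinsed. They were then incubated 2 h in DMEM/5% delipidized FBS with 10 μmol/L MG132 and 0, 10 or 30 μmol/L test compound. Nuclear and cytosolic extracts were immunoblotted for SREBPs, normalized to Lamin A/C or B (nuclear) or GAPDH/β-actin (cytosolic). Percent inhibition of nuclear translocation comes from ≥3 independent experiments.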

SREBP2 [6] = experiment: SREBP2 nuclear translocation in sterol-depleted HepG2 cells; format: cell-based, human (HepG2 cells); conditions: 2 hours after HPCD
Summary of the method: as §1

SREBP1 [7] = experiment: SREBP1 protein in liver extracts of treated mice; format: in vivo, mouse (ldlr^−/−); conditions: Western diet, osmotic pump, vs saline; P<0.05; 8 weeks in Figure 6
SREBP2 [8] = experiment: SREBP2 protein in liver extracts of treated mice; format: in vivo, mouse (ldlr^−/−); conditions: Western diet, osmotic pump, vs saline; P<0.05; 8 weeks in Figure 6
[9] = system: SREBP1 and SREBP2 and their target gene transcripts; experiment: Quantitative PCR of SREBP and target gene transcripts in liver; format: in vivo, mouse (ldlr^−/−); conditions: osmotic pump, vs saline, n=5; for hmgcr (HMG-CoA reductase) mRNA in liver: P<0.005
Summary of the method: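 Total liver RNA from Western diet-fed ldlr−/− mice, given peptide or saline by osmotic pump for 4 or 8 weeks, was reverse-transcribed. Transcripts were quantified by real-time PCR with TaqMan probes, using 18S […] as the invariant control.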

NPC1L1 = NPC1L1 protein in whole-cell liver extracts; format: in vivo, mouse (ldlr^−/−); conditions: 8 weeks, osmotic pump, vs saline; ratio to β actin; 4 mice/group; P<0.05
HDAC3 = HDAC3 in liver nuclear extracts; format: in vivo, mouse (ldlr^−/−); conditions: 8 weeks, osmotic pump, vs saline; 5 mice/group
Summary of the method: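 Liver nuclear extracts came from Western diet-fed ldlr−/− mice after 8 weeks of subcutaneous osmotic pump dosing (10 mg in 100 μL water) or saline; phosphatase inhibitors were added. HDAC3 was immunoblotted and expressed as a ratio to β-actin. Groups were compared by Mann–Whitney test.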

ChREBP = experiment: Glucose-induced nuclear translocation of ChREBP in HepG2 cells; format: cell-based, human (HepG2 cells); conditions: 30 μmol/L, 24 hours; 25 mmol/L glucose + 100 nmol/L insulin after starvation; 3 experiments; P<0.05
Summary of the method: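 HepG2 cells (kept in DMEM/10% FBS) were starved 24 h in DMEM with 5.5 mmol/L glucose. They were refed 25 mmol/L glucose plus 100 nmol/L insulin, with or without 30 μmol/L test compound, for 24 h. Nuclear and cytosolic extracts were prepared with phosphatase inhibitors and immunoblotted for ChREBP, with lamin loading controls for nuclear fractions.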

[10] = Blood cell counts, blood chemistries and overt signs of toxicity; format: in vivo, mouse (ldlr^−/−)
Summary of the method: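 Western diet-fed ldlr−/− mice, treated or saline controls. Complete blood counts were run by a clinical hematology laboratory, and lymphocyte subsets were measured by flow cytometry.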

Solubility = format: physicochemical; conditions: method not given
[11] = liver, spleen, pancreas, and lungs, ref not given; cited from earlier work
[12] = system: microbial and autoimmune inflammation; conditions: ref [29]; cited from earlier work
NOD mice = conditions: intense, short-term treatment, ref [20]; cited from earlier work
[13] = ldlr^−/− mice fed a Western diet

## CSCC[C@@H]1NC(=O)[C@H](CC(C)C)NC(=O)[C@H](CCCCN)NC(=O)[C@H](CCC(N)=O)NC(=O)[C@H](CCCNC(=N)N)NC(=O)[C@H](CCCCN)NC(=O)[C@H](CCCNC(=N)N)NC(=O)[C@H](CCC(N)=O)NC(=O)[C@H](C(C)C)NC(=O)[C@@H](NC(=O)[C@@H]2CCCN2C(=O)[C@H](C)NC(=O)[C@H](CC(C)C)NC(=O)[C@H](CC(C)C)NC(=O)[C@H](C)NC(=O)[C@H](CC(C)C)NC(=O)[C@H](CC(C)C)NC(=O)[C@@H](NC(=O)[C@H](C)NC(=O)[C@@H]2CCCN2C(=O)[C@H](CC(C)C)NC(=O)[C@H](CC(C)C)NC(=O)[C@H](C)NC(=O)[C@@H](NC(=O)[C@H](C)NC(=O)[C@H](C)N)C(C)C)C(C)C)CSSC[C@@H](C(=O)O)NC(=O)[C@@H]2CCCN2C1=O [cSN50.1] (H-AAVALLPAVLLALLAPCVQRKRQKLMPC-OH; disulfide 17-28)
ldlr^−/− mice [1]
  plasma ALT (alanine transaminase): significantly reduced
  plasma AST (aspartate transaminase): significantly reduced
ldlr^−/− mice [2]
  protection from atherosclerosis, lower dose: not protected
NFκB RelA (p65)
  phosphorylated NFκB RelA (p65) in cytosolic and nuclear fractions of liver cells: significantly reduced
GAPDH [3]
  interaction with GAPDH: not with the nonspecific cytoplasmic control protein GAPDH
GAPDH [4]
  interaction with GAPDH: not with the control protein, GAPDH
SREBP1 [5]; 30 μmol/L, 2 hours after HPCD, 4 experiments
  precursor pSREBP1 in cytosolic fraction: remained unchanged
SREBP1 [5]; 30 μmol/L, 2 hours after HPCD, 4 experiments, P<0.05
  nSREBP1 in cytosolic fraction: significantly more
SREBP1 [5]; 2 hours after HPCD, cytosolic fraction
  processing of SREBP precursors to nuclear (mature) forms, SREBP1: unaffected
SREBP1 [5]; gradual sterol depletion, 24 hours, 30 vs 10 μmol/L
  further reduction of nuclear nSREBP1 at 30 μmol/L: did not further reduce nSREBP1 in the nucleus by a significant amount
SREBP1 [5]; rapid and gradual sterol depletion protocols, HepG2
  completeness of SREBP nuclear transport inhibition: did not completely reduce nuclear transport of SREBPs
SREBP1 [5]; rapid depletion with HPCD, 2 hours, 0, 10 or 30 μmol/L
  concentration dependence of nSREBP1 nuclear reduction: concentration dependent
SREBP2 [6]; 30 μmol/L, 3 experiments
  nSREBP2 in cytosolic fraction: not significantly increased
  precursor pSREBP2 in cytosolic fraction: remained unchanged
SREBP2 [6]; cytosolic fraction
  processing of SREBP precursors to nuclear (mature) forms, SREBP2: unaffected
SREBP1 [7]
  nuclear SREBP1 protein in liver: reduced
  precursor SREBP1 protein in liver: reduced
SREBP2 [8]
  nuclear SREBP2 protein in liver: reduced
  precursor SREBP2 protein in liver: reduced
[9]; 4 and 8 weeks
  abcg5 transcripts in liver: not reduced
  abcg8 transcripts in liver: not reduced
[9]; 4 weeks
  hmgcr (HMG-CoA reductase) mRNA in liver: significantly decreased expression
[9]; 4 weeks, P<0.05
  srebf1 (SREBP1) transcripts in liver: reduced
[9]; 8 weeks
  hmgcr (HMG-CoA reductase) mRNA in liver: significantly decreased expression
[9]; 8 weeks, P<0.05
  acly (ATP citrate lyase) transcripts in liver: significantly reduced
  fasn1 (fatty acid synthase-1) transcripts in liver: significantly reduced
  srebf1 (SREBP1) transcripts in liver: reduced
  srebf2 (SREBP2) transcripts in liver: reduced
NPC1L1
  NPC1L1 protein in liver: significant NTM‐induced reduction
HDAC3
  HDAC3 nuclear content in liver: not significantly changed
ChREBP
  attenuation of nuclear accumulation of ChREBP: ≈ 50%
[10]; 8 weeks of treatment, other than changes shown, vs control animals
  blood cell populations and blood chemistries: did not reveal any significant changes
[10]; [13]
  blood chemistries: normal blood chemistries
  red blood cells, white blood cells, major lymphocyte subsets, blood platelets: no changes
[10]; subcutaneous osmotic pumps, 8 weeks
  other side effects: no other side effects were observed
Solubility
  solubility: 100 mg/mL (≈ 33.5 mM)
[11]
  delivery to blood cells and organs: easily delivered
[12]
  biomarkers (liver transaminases) in other models of liver inflammation: significantly reduced
NOD mice
  suppression of diabetes, duration: 1 year
